Assay results published in ChEMBL document CHEMBL3352369, “Design, synthesis and biological evaluation of novel 1-hydroxyl-3-aminoalkoxy xanthone derivatives as potent anticancer agents” (Eur J Med Chem, 2014).
Activity calls are given as the source filed them. The calls are words filed in the database; no cut-off is given here.

Legend:
Format in all cases: functional, cell-based
CNE = assay: Antiproliferative activity against human CNE cells assessed as inhibition of cell viability after 48 hrs by MTT assay
Outline: (§1)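 A549, BEL-7402 and CNE lines from SIBS (Shanghai), grown as monolayer in RPMI 1640 with 10% FBS. 5000 cells/well in 96-well plates, graded concentrations for 48 h. MTT incubation 4 h at 37 C, DMSO solubilisation, A490 read. IC50 derived from survival relative to untreated control; 5-fluorouracil reference.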

[1] = Antiproliferative activity against human Bel7402 cells assessed as inhibition of cell viability after 48 hrs by MTT assay; conditions: Bel-7402, 48 h; outline: as §1
MGC-803 [2] = assay: Antiproliferative activity against human MGC803 cells assessed as inhibition of cell viability after 48 hrs by MTT assay; conditions: MGC-803, 48 h
Outline: (§2)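 MGC-803 cells from SIBS (Shanghai), monolayer in RPMI 1640 with 10% FBS. 5000 cells/well in 96-well plates, exposed to compound for 24, 48 or 72 h. MTT added for a further 4 h at 37 C, formazan dissolved in DMSO, absorbance read at 490 nm. Survival rate = sample/control absorbance × 100%. n = 5, three independent experiments, two-tailed t-test.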

A549 = assay: Antiproliferative activity against human A549 cells assessed as inhibition of cell viability after 48 hrs by MTT assay; conditions: A549, 48 h; outline: as §1
MGC-803 [3] = assay: Anticancer activity against human MGC803 cells assessed as colony formation after 24 hrs
Outline: (§3)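 Clonogenic assay: MGC-803 seeded at 200 cells/well in 6-well plates and treated for 24 h. Then kept 10 d at 37 C in humidified CO2. Colonies of >50 cells counted; survival expressed as percent of untreated control (100%). n = 3, three independent experiments.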

MGC-803 [4] = assay: Anticancer activity against human MGC803 cells assessed as colony formation at > 1 uM after 24 hrs; outline: as §3
MGC-803 [5] = assay: Induction of apoptosis in human MGC803 cells assessed as nuclear condensation after 24 hrs
MGC-803 [6] = assay: Induction of apoptosis in human MGC803 cells assessed as koss of Ca2+ homeostasis after 24 hrs by fluorescence microscopy
MGC-803 [7] = assay: Induction of apoptosis in human MGC803 cells assessed as change in mitochondrial membrane potential by Rhodamine 123 assay
Outline: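 Mitochondrial membrane potential measured with the cationic dye rhodamine 123 in treated MGC-803 cells at 10, 50 and 100 μM. Cellular fluorescence intensity normalised to baseline values of untreated control as a semiquantitative index.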

MGC-803 [8] = assay: Anticancer activity against human MGC803 cells assessed as inhibition of cell viability after 24 to 72 hrs by MTT assay; outline: as §2
MGC-803 [9] = assay: Anticancer activity against human MGC803 cells assessed as inhibition of cell viability at 0.01 to 100 uM by MTT assay; conditions: TDE = time-dependent effect; outline: as §2
MGC-803 [10] = assay: Antiproliferative activity against human MGC803 cells assessed as inhibition of cell viability after 24 hrs by MTT assay; conditions: MGC-803, 24 h; outline: as §2
MGC-803 [11] = assay: Antiproliferative activity against human MGC803 cells assessed as inhibition of cell viability after 72 hrs by MTT assay; conditions: MGC-803, 72 h; outline: as §2
MGC-803 [12] = assay: Anticancer activity against human MGC803 cells assessed as cell shrinkage and deformation at 100 uM after 72 hrs by inverted phase contrast microscopy assay

With `O=c1c2ccccc2oc2cc(OCCCCCCBr)cc(O)c12` the IC50 (CNE) was over 100 µM, the IC50 [1] was over 100 µM and the IC50 (MGC-803 [2]) was over 100 µM. The IC50 (A549) was over 100 µM.
In the case of `O=c1c2ccccc2oc2cc(OCCCCCCN3CCCC3)cc(O)c12`, the IC50 (CNE) is reported as 1.24 µM, the IC50 [1] is reported as 17.9 µM and the IC50 (MGC-803 [2]) is reported as 5.32 µM. The IC50 (A549) was 8.94 µM.
In the case of `O=c1c2ccccc2oc2cc(OCCBr)cc(O)c12`, the IC50 (CNE) is reported as over 100 µM, the IC50 [1] is reported as over 100 µM and the IC50 (MGC-803 [2]) is reported as 21.5 µM. It also gave an IC50 (A549) of over 100 µM.
Compound `O=c1c2ccccc2oc2cc(OCCCCCN3CCCC3)cc(O)c12` has an IC50 (CNE) of 12.1 µM, an IC50 [1] of 18.2 µM and an IC50 (MGC-803 [2]) of 3.81 µM. For the same compound, the IC50 (A549) was 5.99 µM.
`O=c1c2ccccc2oc2cc(OCCCCN3CCOCC3)cc(O)c12` gave an IC50 (CNE) of over 100 µM, an IC50 [1] of over 100 µM and an IC50 (MGC-803 [2]) of over 100 µM. The IC50 (A549) was over 100 µM.
In the case of `O=c1c2ccccc2oc2cc(OCCCBr)cc(O)c12`, the IC50 (CNE) is reported as over 100 µM, the IC50 [1] is reported as over 100 µM and the IC50 (MGC-803 [2]) is reported as 28.9 µM. It also gave an IC50 (A549) of over 100 µM.
With `O=c1c2ccccc2oc2cc(OCCN3CCCC3)cc(O)c12` the IC50 (CNE) was 11.3 µM, the IC50 [1] was 14.6 µM and the IC50 (MGC-803 [2]) was 5.63 µM. It also gave an IC50 (A549) of 12.8 µM.
For `C[N+]1(CCCCCOc2cc(O)c3c(=O)c4ccccc4oc3c2)CCCC1`, the IC50 (CNE) was 3.88 µM, the IC50 [1] was over 100 µM and the IC50 (MGC-803 [2]) was 12.7 µM. The IC50 (A549) was 10.7 µM.
Work on `C[N+]1(CCOc2cc(O)c3c(=O)c4ccccc4oc3c2)CCCC1` yielded an IC50 (CNE) of 65.9 µM, an IC50 [1] of over 100 µM and an IC50 (MGC-803 [2]) of 83.3 µM. The IC50 (A549) was over 100 µM.
In the case of `O=c1c2ccccc2oc2cc(OCCCCN3CCCC3)cc(O)c12`, the IC50 (CNE) is reported as 5.97 µM, the IC50 [1] is reported as 20.8 µM and the IC50 (MGC-803 [2]) is reported as 4.5 µM. It also gave an IC50 (A549) of 18.5 µM.
For `C[N+]1(CCCCOc2cc(O)c3c(=O)c4ccccc4oc3c2)CCCCC1`, the IC50 (CNE) was 26.5 µM, the IC50 [1] was over 100 µM and the IC50 (MGC-803 [2]) was 5.13 µM. For the same compound, the IC50 (A549) was 19.2 µM.
Compound `O=c1c2ccccc2oc2cc(OCCCCBr)cc(O)c12` has an IC50 (CNE) of 85.6 µM, an IC50 [1] of 67.9 µM and an IC50 (MGC-803 [2]) of 22.7 µM. For the same compound, the IC50 (A549) was over 100 µM.
For `O=c1c2ccccc2oc2cc(OCCCN3CCCC3)cc(O)c12`, the IC50 (CNE) was 6.25 µM, the IC50 [1] was 13 µM and the IC50 (MGC-803 [2]) was 6.66 µM. It also gave an IC50 (A549) of 11.6 µM.
In the case of `C[N+]1(CCCCOc2cc(O)c3c(=O)c4ccccc4oc3c2)CCCC1`, the IC50 (CNE) is reported as over 100 µM, the IC50 [1] is reported as over 100 µM and the IC50 (MGC-803 [2]) is reported as 8.04 µM. For the same compound, the IC50 (A549) was 19.5 µM.
For `C[N+]1(CCCCOc2cc(O)c3c(=O)c4ccccc4oc3c2)CCOCC1`, the IC50 (CNE) was 92.9 µM, the IC50 [1] was over 100 µM and the IC50 (MGC-803 [2]) was 17.6 µM. It also gave an IC50 (A549) of over 100 µM.
Compound `C[N+](C)(C)CCCCOc1cc(O)c2c(=O)c3ccccc3oc2c1` has an IC50 (CNE) of 38.5 µM, an IC50 [1] of over 100 µM and an IC50 (MGC-803 [2]) of 38.1 µM. It also gave an IC50 (A549) of 83.9 µM.
Work on `CC[N+](C)(CC)CCCCOc1cc(O)c2c(=O)c3ccccc3oc2c1` yielded an IC50 (CNE) of over 100 µM, an IC50 [1] of over 100 µM and an IC50 (MGC-803 [2]) of 4.61 µM. For the same compound, the IC50 (A549) was 13 µM.
`O=c1[nH]cc(F)c(=O)[nH]1` [FLUOROURACIL] gave an IC50 (CNE) of 15.1 µM, an IC50 [1] of 19.8 µM and an IC50 (MGC-803 [2]) of 7.76 µM. The IC50 (A549) was 7.62 µM.
With `CCN(CC)CCCCOc1cc(O)c2c(=O)c3ccccc3oc2c1` the inhibition (MGC-803 [3]) was “Dose-dependent effect”, the inhibition (MGC-803 [4]) was “Active” and the inhibition (MGC-803 [5]) was “Dose-dependent effect”. The Activity (MGC-803 [6]) was “Dose-dependent effect”, the Activity (MGC-803 [7]) was “Dose-dependent effect” and the IC50 (CNE) was 3.63 µM. The IC50 [1] was 20.1 µM, the IC50 (MGC-803 [2]) was 3.57 µM and the IC50 (A549) was 7.57 µM. The inhibition (MGC-803 [8]) was “Dose-dependent effect”, the inhibition (MGC-803 [9]) was “tde” and the IC50 (MGC-803 [10]) was 11.9 µM. For the same compound, the IC50 (MGC-803 [11]) was 1.82 µM and the inhibition (MGC-803 [12]) was “Active”.
With `C[N+]1(CCCOc2cc(O)c3c(=O)c4ccccc4oc3c2)CCCC1` the IC50 (CNE) was over 100 µM, the IC50 [1] was over 100 µM and the IC50 (MGC-803 [2]) was 9.66 µM. It also gave an IC50 (A549) of over 100 µM.
Compound `O=c1c2ccccc2oc2cc(OCCCCN3CCCCC3)cc(O)c12` has an IC50 (CNE) of 16.2 µM, an IC50 [1] of 54.4 µM and an IC50 (MGC-803 [2]) of 28.2 µM. It also gave an IC50 (A549) of 88.4 µM.
With `CN(C)CCCCOc1cc(O)c2c(=O)c3ccccc3oc2c1` the IC50 (CNE) was 3.81 µM, the IC50 [1] was 20.3 µM and the IC50 (MGC-803 [2]) was 5.99 µM. The IC50 (A549) was 8.83 µM.
Work on `C[N+]1(CCCCCCOc2cc(O)c3c(=O)c4ccccc4oc3c2)CCCC1` yielded an IC50 (CNE) of 4.82 µM, an IC50 [1] of 23.9 µM and an IC50 (MGC-803 [2]) of 14.8 µM. It also gave an IC50 (A549) of 9.95 µM.
Compound `O=c1c2ccccc2oc2cc(OCCCCCBr)cc(O)c12` has an IC50 (CNE) of over 100 µM, an IC50 [1] of 77.2 µM and an IC50 (MGC-803 [2]) of 24.4 µM. For the same compound, the IC50 (A549) was over 100 µM.
